Among all 300,000 compounds or so, about 4,400 (1.5%) were called active. The sample as a whole holds a higher share of actives than the screen did. Values without a mark were called inactive.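 The calls were made as follows: active = mean inhibition across valid replicates above about 55% (limit read from the data); inconclusive = mean below that limit but half or more replicates reach it; inactive = mean below it, under half of replicates reach it.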
assay: Trypanosoma cruzi replication blockers in host cells – luminescence, NIH3T3 host cells, primary screen (AID 1885);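 also: signal also drops with host cell toxicity which is not excluded here; 0% = plate median of DMSO wells and 100% = zero luminescence signal; higher percent means less beta-gal luminescence so fewer parasites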; details: T. cruzi beta-gal in NIH3T3, luminescence, 90 h; active compounds read high; concentration not given here
Method in brief: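 Material: NIH/3T3 host cells with β-galactosidase reporter T. cruzi; Input: 5,000 host fibroblasts per well; Medium: DMEM, 2% fetal bovine serum; Compound: 50 nL DMSO compound solution per well; Schedule: 3 h host attachment, then at least 90 h co-culture; Detection: luminescent β-galactosidase signal after 60 min lysis.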

SMILES	inhibition
O=C(CN1CCCCCC1)Nc1ccc(S(=O)(=O)N2CCCCC2)cc1	-0.319%
COc1ccc(Cl)cc1NC(=O)CN(C)C(=O)c1cc2ccccc2cc1OC	12.8%
NC(N)=N/N=C/c1ccc(Cl)c([N+](=O)[O-])c1	60.6% (active)
O=C(N/N=C/c1ccc([N+](=O)[O-])o1)c1cn(-c2ccccc2)nc1-c1ccc(F)cc1	69.4% (active)
COc1ccc(C(C)=O)cc1COc1ccc(Cl)c(C)c1	14.6%
CC(=O)Nc1ccc(NC(=O)CSC2=NS(=O)(=O)c3ccccc3N2)cc1	0.486%
O=C(NC1CCCCC1)C1CC(=O)N(CCc2ccccc2)C1 (stereo unspecified)	-16.2%
CCCCCCCCCCCCN1[C@@H](CC(C)=O)c2cc(F)cc(F)c2S1(=O)=O	39.5%
COc1ccc(C(=O)Cc2cnn(-c3ccccc3)c2)c(O)c1	33.1%
Cc1sc(NC(=O)C2=COCCO2)c(C#N)c1C	6.24%
COc1ccc(C(=NN)c2ccc(OC)cc2)cc1	-17.9%
CCOc1ccc(NC(=O)CN(C)C(=O)c2c(C)noc2C)cc1OCC	0.476%
NC(=S)Nc1c(Cl)cccc1Cl	-4.22%
COc1cccc(-c2nc(CS(=O)(=O)CC(=O)NCCc3ccc(OC)c(OC)c3)c(C)o2)c1	21.5%
COc1cc(OC)c(C(=O)OC(C)C(=O)Nc2cc(C(F)(F)F)ccc2Cl)cc1OC (stereo unspecified)	18.6%
O=C1CN(C(=O)COc2c(Cl)cccc2Cl)c2ccccc2N1	-8.97%
O=C(CCCN1C(=O)/C(=C\c2ccco2)SC1=S)Nc1cccc2ccccc12	-4.25%
Cc1ccc(NC(=O)c2c(NC(=O)CCC(=O)O)sc3c2CCCCC3)cc1	-8.68%
COc1cc(CN2CCCC(C(=O)c3ccc(SC)cc3)C2)cc(Cl)c1O (stereo unspecified)	24.2%
CN1CCN(c2ccc(NC(=O)c3ccccc3)cc2)CC1	-2.93%
Cc1nnc(N/N=C/c2ccccn2)[nH]c1=O	60.9% (active)
CCC(=O)/C(=C(/O)c1ccccc1)c1nc2ccccc2[nH]1	3.53%
O=C(Nc1cc(-c2nc3ncccc3o2)ccc1Cl)c1ccco1	-11%
CC1CCN(C(=S)c2cccc([N+](=O)[O-])c2)CC1	1.31%

SMILES	inhibition
Cc1ccc(-c2c[n+](CC(=O)Nc3ccccc3)c3n2CCC3)cc1	-0.923%
COc1ccc(NS(=O)(=O)c2ccc(N3CCN(CCO)CC3)c([N+](=O)[O-])c2)cc1	-24.8%
O=C1c2ccccc2C(=O)N1CC1c2ccccc2CCN1S(=O)(=O)c1ccccc1 (stereo unspecified)	-2.22%
CC(=O)c1ccc(S(=O)(=O)N2CCC3(CC2)OCCO3)cc1	4.17%
O=C(COc1ccc2ccc(=O)oc2c1)NCC(O)c1ccccc1 (stereo unspecified)	-12.4%
Cc1ccc(C(=O)NNC(=O)C(C)Oc2ccc3ccccc3c2)o1 (stereo unspecified)	-1.31%
NS(=O)(=O)c1cccc(NC(=O)CN2CCCc3ccccc32)c1	-16.2%
O=C(COC(=O)/C=C/c1ccc(OC(F)F)cc1)NC1CCCCC1	-1.87%
O=C(Nc1cc2c3c(c1)C1CCCC1CN3CC1CCCC21)c1ccc([N+](=O)[O-])cc1 (stereo unspecified)	82.1% (active)
COc1ccc(CCNC(=O)COC(=O)/C=C/c2cccs2)cc1OC	-3.17%
CSc1ncccc1C(=O)N1CCCC(CCC(=O)NCc2ccccc2F)C1 (stereo unspecified)	2.43%
O=C(O)c1ccccc1CSc1nc2ccccc2s1	-11.7%
CCn1c(SCc2ccccc2)nc2cc(OC)c(OC)cc2c1=O	18.8%
CN1CCC(=NNC(=O)c2ccc(N(Cc3ccc(Cl)cc3)S(C)(=O)=O)cc2)CC1	8.52%
Nc1nc(Sc2ncccc2[N+](=O)[O-])n[nH]1	-19.9%
COC(=O)c1cnc(Nc2cc(C)ccc2OC)c2ccccc12	-8.82%
Fc1ccc2c(c1)C(c1cccnc1)=NNC(c1cccs1)=N2	-7.53%
CC(C)c1cc(C(N)=O)c(NC(=O)c2cccc(COc3ccc(Br)cc3)c2)s1	60.2% (active)
O=C(Nc1ccccc1C(=O)Nc1ccncc1)c1ccc([N+](=O)[O-])cc1	31.4%
COc1ccc(-c2cc(C(F)(F)F)nc(NCc3cccnc3)n2)cc1	49.2%
S=C(NCc1ccc(Cl)cc1)NC12CC3CC(CC(C3)C1)C2	57.1% (active)
O=C(CNC(=O)c1cccnc1)N/N=C/c1cccnc1	-1.7%
COc1cc(C(=O)NNC(=O)c2ccc(S(=O)(=O)N3CCCCC3)cc2)cc(OC)c1OC	-12.8%
COc1cnn(-c2ccc([N+](=O)[O-])cc2)c(=O)c1Cl	7.92%

SMILES	inhibition
COc1ccc(NC(=O)CN(C)C(=O)CC2CCCCC2)cc1	-3.55%
COc1ccc(-c2nc3c(s2)CCc2onc(-c4ccc(Br)cc4)c2-3)cc1	-2.05%
Cc1ccc(CN(Cc2cccnc2)C(=S)Nc2cc(Cl)ccc2C)cc1	77.2% (active)
CCN(CC)CCn1cnc2c1c(=O)[nH]c(=O)n2Cc1ccccc1	-8.26%
CCOC(=O)c1sc(=NC(=O)c2ccc(Br)cc2)n(C)c1C	-5.34%
CCNC(=O)COc1cc(C)c(Br)c(C)c1	8.23%
COc1ccc(N2CC(NS(=O)(=O)c3ccc4ccccc4c3)CC2=O)cc1 (stereo unspecified)	-4.61%
CN1CCN(c2ccc(NC(=O)c3ccc4c(c3)[nH]c(=O)n4Cc3ccc(F)cc3)cc2)CC1	65.8% (active)
C1CC1Cc1noc(CN2CCN(CC3CC3)CC2)n1	1.1%
O=[N+]([O-])c1ccccc1OCCCCN1CCCCC1	1.28%
COc1ccc(-c2cc(C(F)(F)F)nc(S(C)(=O)=O)n2)cc1OC	60.3% (active)
CCCOc1ccc(Cn2ccnc2)cc1[N+](=O)[O-]	30.6%
CCCc1nc2c(c(=O)c3ccccc3n2C)c(=O)n1C1CCCCCC1	22.4%
Cc1c(-c2ccccc2)nc(N)c(C#N)c1-c1cccs1	0.738%
O=C(CNC(=O)c1ccccc1Br)NCCSc1ccc(Br)cc1	-2.64%
Cc1c(NC(=O)CSc2cccc3cccnc23)c(=O)n(-c2ccccc2)n1C	67.7% (active)
CCOc1ccc(NC(=O)COc2ccc(C(=O)N3CCC(C(N)=O)CC3)cc2OC)cc1	-10.5%
CN=c1scc(-c2cc(OC)ccc2OC)n1/N=C/c1c(C)[nH]c2ccccc12	73.4% (active)
CC(C)(C)NC(=O)Cn1cnc([N+](=O)[O-])n1	50.4%
CCOc1ccc(S(=O)(=O)N2CCC(C(=O)OCc3ccc(OC)cc3)CC2)cc1	-1.31%
COc1cccc(COC(=O)C2CCN(S(=O)(=O)c3ccc(Cl)cc3)CC2)c1OC	-3.47%
CC1(c2ccccc2)CC(C)(C)N(C(=O)c2cc([N+](=O)[O-])cc([N+](=O)[O-])c2)c2ccccc21 (stereo unspecified)	62.7% (active)
O=S(=O)(NC1CCCCC1N1CCN(c2ccccc2F)CC1)c1ccccc1 (stereo unspecified)	20.8%
COc1ccc2[nH]c(C)c(CCN(Cc3cccs3)C(=S)Nc3ccccc3OC)c2c1	60% (active)

SMILES	inhibition
CCc1ccc(C(=O)NNC(=O)C2CCN(c3ncnc4sc(C)c(C)c34)CC2)cc1	24%
COc1cccc(NC(=S)N(Cc2ccc(C)cc2)Cc2ccccn2)c1	78.1% (active)
COc1ccc2oc(=O)cc(CN3CCOCC3)c2c1	-6.42%
CC(=O)/C(=N\Nc1ccc(Cl)cc1Cl)Sc1cccc2cccnc12	67.6% (active)
O=C(COc1ccc(Cl)cc1)NCCS(=O)(=O)N1CCN(c2ccc(F)cc2)CC1	11.2%
Cc1c(Cl)c([N+](=O)[O-])nn1CCCC(=O)NC(C)c1ccccc1 (stereo unspecified)	6.9%
CCOC(=O)c1sc(=S)n2c1[nH]c(=O)c1ccc(C(=O)OC)cc12	4.87%
Cc1nc(N2CCN(c3ccccn3)CC2)c2c(C)c(C(=O)Nc3ccc(F)c(Cl)c3)sc2n1	3.99%
CS(=O)(=O)N(CC(=O)N1CCc2ccccc2C1)c1ccc(Br)cc1	17.3%
Cc1cccc(NC(=O)c2ccc([N+](=O)[O-])o2)c1	41.2%
CCn1c(=N)n(CC(=O)c2cccc(OC)c2)c2ccccc21	7.38%
CC(=O)c1ccc(S(=O)(=O)N2CCN(c3nc4c(C)c(C)ccc4cc3C#N)CC2)cc1	63.6% (active)
c1ccc2c(c1)C(=NC1CCCCC1)NC2=NC1CCCCC1	55.5% (active)
Cc1ccc(Nc2nc(CSc3nnc(-c4ccncc4)n3-c3ccccc3C)cs2)cc1	57.4% (active)
CC(NC(=O)c1cc2cc(Cl)ccc2oc1=N)c1ccccc1 (stereo unspecified)	-3.32%
O=C(NCCC1CCCCN1S(=O)(=O)c1ccc(F)cc1)C(=O)NC1CC1 (stereo unspecified)	-6.12%
CN1CCN(c2ccc(S(=O)(=O)N3CCOCC3)cc2NC(=O)CCc2ccccc2)CC1	54.9% (active)
COC(=O)COc1ccc2c(c1C)O/C(=C\c1ccco1)C2=O	0.57%
c1ccc2c(C[n+]3csc4ccccc43)cccc2c1	59.8% (active)
Oc1ccc(N=Nc2nccs2)c(O)c1	47.7%
O=C(N/N=C/c1cccc([N+](=O)[O-])c1)c1ccncc1	-13.8%
COc1cc(C(=O)Nc2oc(-c3ccccc3)c(-c3ccccc3)c2C#N)cc(OC)c1OC	12.7%
CSCCC(NC(=O)c1ccco1)C(=O)Nc1cc(C)ccn1 (stereo unspecified)	-2.39%
CCOC(=O)N1CCN(S(=O)(=O)c2ccc(-n3cnnn3)cc2)CC1	0.644%
